Experimental data published in ChEMBL document CHEMBL3526062, “Role of human UDP-glucuronosyltransferases in the biotransformation of the triazoloacridinone and imidazoacridinone antitumor agents C-1305 and C-1311: highly selective substrates for UGT1A10” (Drug Metab Dispos, 2012).

Experiments:
[1] = target: T1, UDP-glucuronosyltransferase 1A10 (Homo sapiens, UniProt Q9HAW8); assay: Activity of human recombinant UGT1A10 expressed in baculovirus-infected Sf9 cells assessed as glucuronidation activity per mg of protein at 100 to 200 uM after 60 mins in presence of 3 mM UDP-GlcUA; assay type: ADME; settings: sf9, 1 h
T1 sequence (Q9HAW8 whole entry): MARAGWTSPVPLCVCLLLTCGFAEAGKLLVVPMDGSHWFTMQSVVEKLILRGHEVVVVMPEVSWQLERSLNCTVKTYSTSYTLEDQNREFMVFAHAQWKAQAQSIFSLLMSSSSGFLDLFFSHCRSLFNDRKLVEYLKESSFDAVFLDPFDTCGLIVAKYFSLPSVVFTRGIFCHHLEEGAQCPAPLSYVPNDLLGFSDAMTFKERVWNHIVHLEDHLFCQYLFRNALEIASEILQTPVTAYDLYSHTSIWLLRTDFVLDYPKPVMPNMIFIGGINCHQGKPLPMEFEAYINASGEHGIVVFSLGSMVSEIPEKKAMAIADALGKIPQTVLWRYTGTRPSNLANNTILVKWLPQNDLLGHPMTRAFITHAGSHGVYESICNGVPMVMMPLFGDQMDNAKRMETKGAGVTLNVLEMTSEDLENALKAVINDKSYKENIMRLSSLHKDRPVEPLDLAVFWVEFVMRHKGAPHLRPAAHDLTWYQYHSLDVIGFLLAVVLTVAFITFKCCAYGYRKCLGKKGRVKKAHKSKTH
Procedure, shortened: (§1)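 Screening: 5 μg recombinant UGT protein (His-tag levels normalized) in Tris-HCl pH 7.4, 5 mM MgCl2, 5 mM saccharolactone, 2% DMSO to permeabilize membranes. Substrate at 100 or 200 μM, added in water. Started with 3 mM UDP-GlcUA, 60 min at 37°C, stopped with ethanol, then centrifuged. Glucuronide quantified by reversed-phase C18 HPLC against the substrate response; triplicates.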

[2] = Drug metabolism in human intestinal microsomes assessed as glucuronidation activity at 0.2 mM for 60 mins by ESI-MS analysis in presence of 3 mM UDP-GlcUA; assay type: ADME, Intestine, Microsome; settings: 1 h, 200 µM
Procedure, shortened: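 Single-donor liver or intestinal microsomes (20 μg total protein) incubated with 0.2 mM substrate and 3 mM UDP-GlcUA for 60 min at 37°C in Tris-HCl pH 7.4, MgCl2, saccharolactone, 2% DMSO. Ethanol stop, centrifuged, HPLC analysis; triplicates.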

[3] = Drug metabolism in human intestinal microsomes assessed as glucuronidation after 60 mins by Michaelis-Menten equation in presence of 3 mM UDP-GlcUA; assay type: ADME, Intestine, Microsome
Procedure, shortened: (§2)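 Recombinant UGT membrane protein (5 μg; His-tagged UGT1A levels normalized by anti-His Western blot) or single-donor microsomes (20 μg) incubated with substrate 5–1000 μM and 3 mM UDP-GlcUA in […] pH 7.4, 5 mM MgCl2, 5 mM saccharolactone, 2% DMSO, 60 min, 37°C. Ethanol stop, centrifuged, HPLC-UV. Initial velocities fitted to Michaelis-Menten, Hill or substrate-inhibition models; three determinations.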

[4] = Drug metabolism in human liver microsomes assessed as glucuronidation after 60 mins by Michaelis-Menten equation in presence of 3 mM UDP-GlcUA; assay type: ADME; procedure, shortened: as §2
[5] = target: T2, UDP-glucuronosyltransferase 1A9 (Homo sapiens, UniProt O60656); assay: Inhibition of human recombinant UGT1A9 activity expressed in baculovirus-infected Sf9 cells; assay type: ADME
T2 sequence (O60656 whole entry): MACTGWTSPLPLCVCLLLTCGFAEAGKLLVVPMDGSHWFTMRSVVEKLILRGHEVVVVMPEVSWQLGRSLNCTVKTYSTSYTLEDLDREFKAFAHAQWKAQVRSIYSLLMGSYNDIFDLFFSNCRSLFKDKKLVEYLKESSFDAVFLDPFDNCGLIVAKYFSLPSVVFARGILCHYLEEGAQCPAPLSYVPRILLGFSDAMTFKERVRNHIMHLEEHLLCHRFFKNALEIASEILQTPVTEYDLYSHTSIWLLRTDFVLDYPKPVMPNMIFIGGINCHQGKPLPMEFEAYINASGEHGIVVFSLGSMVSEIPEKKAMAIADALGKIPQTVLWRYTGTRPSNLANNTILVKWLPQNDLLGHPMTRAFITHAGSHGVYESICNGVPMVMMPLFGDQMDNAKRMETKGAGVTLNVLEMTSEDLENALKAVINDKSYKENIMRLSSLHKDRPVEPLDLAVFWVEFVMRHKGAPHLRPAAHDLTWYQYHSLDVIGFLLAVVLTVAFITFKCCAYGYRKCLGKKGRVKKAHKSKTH

[6] = Drug metabolism in human stomach microsomes assessed as glucuronidation activity at 0.1 mM for 60 mins in presence of 3 mM UDP-GlcUA; assay type: ADME; settings: 1 h, 100 µM
Procedure, shortened: (§3)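 Microsomes from single donors (20 μg protein) incubated with 0.1 mM substrate and 3 mM UDP-GlcUA for 60 min at 37°C in Tris-HCl pH 7.4 buffer with 5 mM MgCl2, 5 mM saccharolactone and 2% DMSO. Glucuronide measured by HPLC; donor data summarized as box-and-whisker plots.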

[7] = target: T3, UDP-glucuronosyltransferase 1A7 (Homo sapiens, UniProt Q9HAW7); assay: Activity of human recombinant UGT1A7 expressed in baculovirus-infected Sf9 cells assessed as glucuronidation activity per mg of protein at 100 to 200 uM after 60 mins in presence of 3 mM UDP-GlcUA; assay type: ADME; settings: sf9, 1 h; procedure, shortened: as §1
T3 sequence (Q9HAW7 whole entry): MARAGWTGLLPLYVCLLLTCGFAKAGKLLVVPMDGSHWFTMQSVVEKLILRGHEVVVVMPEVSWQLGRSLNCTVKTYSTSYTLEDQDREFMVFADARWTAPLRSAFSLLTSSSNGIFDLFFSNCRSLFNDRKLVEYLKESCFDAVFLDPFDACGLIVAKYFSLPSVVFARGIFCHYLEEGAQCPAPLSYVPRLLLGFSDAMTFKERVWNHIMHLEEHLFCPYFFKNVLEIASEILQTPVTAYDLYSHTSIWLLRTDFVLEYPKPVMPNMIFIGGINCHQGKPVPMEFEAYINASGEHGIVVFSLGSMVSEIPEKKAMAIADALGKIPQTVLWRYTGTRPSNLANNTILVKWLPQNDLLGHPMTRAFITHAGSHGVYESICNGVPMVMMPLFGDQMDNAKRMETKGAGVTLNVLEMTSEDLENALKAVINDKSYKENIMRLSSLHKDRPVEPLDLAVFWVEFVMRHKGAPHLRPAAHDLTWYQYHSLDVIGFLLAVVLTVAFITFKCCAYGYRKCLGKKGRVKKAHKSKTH

[8] = Drug metabolism in human jejunum microsomes assessed as glucuronidation activity at 0.1 mM for 60 mins in presence of 3 mM UDP-GlcUA; assay type: ADME; settings: 1 h, 100 µM; procedure, shortened: as §3

Compound	Drug metabolism [1] [nmol/min/mg]	Drug metabolism [2]	Km at 1 h [3] [µM]	Km at 1 h [4] [µM]	Ki [5] [µM]	Drug metabolism [6]	Drug metabolism [7] [nmol/min/mg]	Drug metabolism [8]
CN(C)CCCNc1ccc2nnn3c4ccc(O)cc4c(=O)c1c23	> 0.5	metabolite_detected	76.9	71.3	1650	metabolite_detected	0.2	metabolite_detected
CCN(CC)CCNc1ccc2ncn3c4ccc(O)cc4c(=O)c1c23 [C-1311]	> 0.5	metabolite_detected	159	39.3	958	metabolite_detected	0.2	metabolite_detected
